“Also recorded” adds a separate entry of the source. Read-outs that look alike come from different tables or passages of the source.

For series [1] the following is noted: in vitro studies; cited from earlier work.
For series [2] the following is noted: severe renally impaired and ESRD subjects; cited from earlier work.
Series [3] in a line: Immunogenicity: antidrug antibodies. The conditions noted are these: 100 µg s.c. single dose; baseline, 7 and 28 days after treatment. The class given is in vivo, human. The method, boiled down:
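Open-label single subcutaneous dose of test compound (100 µg, lower abdomen, fasted) in adults with normal or impaired renal function. Antidrug antibody titers were measured at baseline, 7 and 28 days post-dose, or at early discontinuation. Cross-reactivity to GLP-1 and glucagon was also recorded. Treatment-emergent incidence is treatment-induced plus treatment-boosted ADA. Analysed in all treated participants with ADA readings.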

The conditions of series [4]: cited from earlier work.
The format of series [5] is in vivo, human. The note with it: 100 µg s.c. single dose. The method, boiled down: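 Adults aged 18–85 (BMI 17–40 kg/m2) were grouped by Cockcroft–Gault CrCl and given a single subcutaneous 100 µg dose of test compound. Fasting ran from ≥8 h before to 4 h after dosing, with no fluids 1 h before to 2 h after. Adverse events, vitals, ECG, telemetry and laboratory tests were monitored inpatient for 72 h, then outpatient at days 7±1 and 28±2. TEAEs were coded by MedDRA 21.0, counting each once at highest severity.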

The conditions of series [6]: 5–300 µg dose range; previously demonstrated, no reference given; cited from earlier work.

As for “exenatide: GLP-1 receptor agonist exenatide (exendin-4)”, in series [1], the “Primary cleavage sites (metabolized specifically in the kidney)” value is “after amino acids (AA)-21 and -22”. Further, the “Tolerability and PK in severe renal impairment and ESRD” value in series [2] is “poor tolerability and significant changes in PK”.

Take `CCCCCCCCCCCCCCCC(=O)N[C@@H](CCC(=O)NCCCC[C@H](NC(=O)[C@H](CC(=O)O)NC(=O)[C@H](CO)NC(=O)[C@@H](NC(=O)[C@H](Cc1ccccc1)NC(=O)[C@@H](NC(=O)CNC(=O)[C@H](CCC(N)=O)NC(=O)[C@H](CO)NC(=O)[C@@H](N)Cc1c[nH]cn1)[C@@H](C)O)[C@@H](C)O)C(=O)N[C@@H](CO)C(=O)N[C@@H](CCC(=O)O)C(=O)N[C@@H](Cc1ccc(O)cc1)C(=O)N[C@@H](CC(C)C)C(=O)N[C@@H](CC(=O)O)C(=O)N[C@@H](CO)C(=O)N[C@@H](CCC(=O)O)C(=O)N[C@@H](CCCNC(=N)N)C(=O)N[C@@H](C)C(=O)N[C@@H](CCCNC(=N)N)C(=O)N[C@@H](CC(=O)O)C(=O)N[C@@H](Cc1ccccc1)C(=O)N[C@H](C(=O)N[C@@H](C)C(=O)N[C@@H](Cc1c[nH]c2ccccc12)C(=O)N[C@@H](CC(C)C)C(=O)N[C@@H](CCC(=O)O)C(=O)N[C@@H](C)C(=O)NCC(=O)NCC(=O)O)C(C)C)C(=O)O` [cotadutide]: the “Antidrug antibody (ADA) results” value in series [3] is on record as “No positive antidrug antibody results; also recorded: No confirmed positive ADA results”. The “Urine albumin-to-creatinine ratio vs placebo” value in series [4] (32-day treatment with cotadutide 50–300 µg, T2D and stage 3 CKD with micro- and macroalbuminuria) was “reduced urine albumin-to-creatinine ratio”. The “Participants with a serious TEAE deemed related to cotadutide” value in series [4] (once-daily cotadutide titrated to 50–300 µg for 32 days, moderate renal impairment and T2D, 1 of 21 participants) was 4.8%. This molecule also displayed an Incidence of headache in series [5] (10 of 37 individuals) of 27.0%. Further, the Incidence of nausea was 32.4% in series [5] (12 of 37 individuals) and 38% in series [5] (normal renal function group). Also, the Incidence of vomiting came out at 35.1% in series [5] (13 of 37 individuals) and 38% in series [5] (normal renal function group). Moreover, the “Severity of TEAEs” value in series [5] (all groups) is on record as “mostly mild to moderate in severity”. Besides, the “Incidence of TEAE” value in series [5] (all patients, 22 of 37) is on record as 59.5%; in series [5] (lower moderate renal impairment group, 8 of 11 patients), 72.7%; in series [5] (upper moderate renal impairment group, 3 of 7 patients), 42.9%. In addition, the “Incidence of nausea, range” value in series [5] (renal impairment groups) is recorded as 29–38%. The “Incidence of vomiting, range” value in series [5] (renal impairment groups) is recorded as 18–50%. For the same molecule, in series [5] (study period), the “Deaths or other serious TEAEs” value is “no deaths or other serious TEAEs”. Further, the “PK profile (dose and time dependence)” value in series [6] was “linear and time-independent PK profile”.

Source of the values: article PMC10256642 (Clinical Pharmacokinetics, 2023).
